Broadly, the Ki is the equilibrium dissociation constant of an inhibitor or competing ligand from its target. Low values mean a stronger hold on the target, high ones a looser hold on the target.

In test [1] the target is Muscarinic acetylcholine receptor. Kind of test: Displacement of [3H]QNB from muscarinic receptor in rat cortex.
In test [2] the target is 5-hydroxytryptamine receptor 4 (Cavia porcellus, UniProt O70528). Nature of the test: Displacement of [3H]GR-113808 from 5HT4 receptor in guinea pig striatum. On the technique in general: Loss of bound radioactivity is the signal in a displacement assay; it reports binding, not function.
Chain of 5-hydroxytryptamine receptor 4 (O70528 whole entry): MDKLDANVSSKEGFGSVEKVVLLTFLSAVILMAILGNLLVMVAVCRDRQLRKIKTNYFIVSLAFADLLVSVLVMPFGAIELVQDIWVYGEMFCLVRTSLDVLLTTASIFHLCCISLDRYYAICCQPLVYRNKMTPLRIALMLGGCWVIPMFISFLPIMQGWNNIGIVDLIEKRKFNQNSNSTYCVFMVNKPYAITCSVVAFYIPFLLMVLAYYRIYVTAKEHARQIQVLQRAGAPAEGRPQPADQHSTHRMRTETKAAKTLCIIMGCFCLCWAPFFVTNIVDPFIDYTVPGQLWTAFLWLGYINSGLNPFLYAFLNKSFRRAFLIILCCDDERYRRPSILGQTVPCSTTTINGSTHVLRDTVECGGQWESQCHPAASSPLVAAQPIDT
Test [3] has as its target 5-hydroxytryptamine receptor 2A (Rattus norvegicus, UniProt P14842). Nature of the test: Displacement of [3H]ketanserin from 5HT2A receptor in rat cortex.
In test [4] the target is T1, Adrenergic receptor alpha-1 (Rattus norvegicus, UniProt P15823+P23944+P43140).
T1 sequence (P15823 whole entry): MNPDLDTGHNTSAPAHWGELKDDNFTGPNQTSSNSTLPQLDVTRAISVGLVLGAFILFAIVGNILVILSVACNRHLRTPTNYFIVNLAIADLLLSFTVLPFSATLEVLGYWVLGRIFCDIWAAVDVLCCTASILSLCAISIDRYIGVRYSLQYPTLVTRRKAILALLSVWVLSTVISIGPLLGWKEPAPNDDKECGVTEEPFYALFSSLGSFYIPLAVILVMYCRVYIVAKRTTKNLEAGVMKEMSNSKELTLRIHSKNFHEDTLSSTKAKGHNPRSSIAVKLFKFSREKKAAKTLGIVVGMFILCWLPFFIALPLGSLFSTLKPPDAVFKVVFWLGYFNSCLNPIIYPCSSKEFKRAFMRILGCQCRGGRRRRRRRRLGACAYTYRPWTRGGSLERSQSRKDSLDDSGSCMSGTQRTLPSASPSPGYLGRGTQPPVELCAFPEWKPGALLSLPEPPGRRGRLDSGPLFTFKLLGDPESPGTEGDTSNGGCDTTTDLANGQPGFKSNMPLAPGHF
T1 sequence (P23944 whole entry): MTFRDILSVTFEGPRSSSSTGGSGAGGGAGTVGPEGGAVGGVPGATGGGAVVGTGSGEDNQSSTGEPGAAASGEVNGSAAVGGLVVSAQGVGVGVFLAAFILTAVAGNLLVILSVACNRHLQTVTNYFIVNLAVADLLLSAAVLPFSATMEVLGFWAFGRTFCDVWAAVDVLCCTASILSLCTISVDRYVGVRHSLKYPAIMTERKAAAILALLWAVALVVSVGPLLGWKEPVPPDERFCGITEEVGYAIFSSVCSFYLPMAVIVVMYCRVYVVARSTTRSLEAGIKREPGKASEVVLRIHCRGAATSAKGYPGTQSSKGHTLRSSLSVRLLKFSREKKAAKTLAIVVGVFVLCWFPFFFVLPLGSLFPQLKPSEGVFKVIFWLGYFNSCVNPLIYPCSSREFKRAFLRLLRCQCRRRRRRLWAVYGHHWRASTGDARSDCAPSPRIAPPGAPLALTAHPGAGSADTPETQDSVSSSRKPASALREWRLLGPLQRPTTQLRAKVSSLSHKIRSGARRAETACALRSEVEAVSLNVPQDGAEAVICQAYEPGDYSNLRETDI
T1 sequence (P43140 whole entry): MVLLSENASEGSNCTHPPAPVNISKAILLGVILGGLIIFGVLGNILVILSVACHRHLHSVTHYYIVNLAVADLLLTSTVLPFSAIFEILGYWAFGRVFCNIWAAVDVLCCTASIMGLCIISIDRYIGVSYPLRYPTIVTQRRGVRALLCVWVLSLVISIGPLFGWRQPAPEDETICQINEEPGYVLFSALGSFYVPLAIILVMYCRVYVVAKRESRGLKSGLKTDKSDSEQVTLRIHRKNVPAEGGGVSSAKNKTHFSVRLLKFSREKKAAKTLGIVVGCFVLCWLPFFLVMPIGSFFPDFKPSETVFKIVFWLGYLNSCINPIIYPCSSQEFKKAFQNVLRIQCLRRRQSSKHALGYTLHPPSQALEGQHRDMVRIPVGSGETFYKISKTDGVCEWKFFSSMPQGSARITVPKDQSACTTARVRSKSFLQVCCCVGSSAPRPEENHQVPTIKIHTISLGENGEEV
Kind of test: Displacement of [3H]prazosin from adrenergic alpha1 receptor in rat cortex.

Test [5] deals with T2, 5-hydroxytryptamine receptor 3A (Cavia porcellus) (UniProt O70212).
T2 sequence (whole entry): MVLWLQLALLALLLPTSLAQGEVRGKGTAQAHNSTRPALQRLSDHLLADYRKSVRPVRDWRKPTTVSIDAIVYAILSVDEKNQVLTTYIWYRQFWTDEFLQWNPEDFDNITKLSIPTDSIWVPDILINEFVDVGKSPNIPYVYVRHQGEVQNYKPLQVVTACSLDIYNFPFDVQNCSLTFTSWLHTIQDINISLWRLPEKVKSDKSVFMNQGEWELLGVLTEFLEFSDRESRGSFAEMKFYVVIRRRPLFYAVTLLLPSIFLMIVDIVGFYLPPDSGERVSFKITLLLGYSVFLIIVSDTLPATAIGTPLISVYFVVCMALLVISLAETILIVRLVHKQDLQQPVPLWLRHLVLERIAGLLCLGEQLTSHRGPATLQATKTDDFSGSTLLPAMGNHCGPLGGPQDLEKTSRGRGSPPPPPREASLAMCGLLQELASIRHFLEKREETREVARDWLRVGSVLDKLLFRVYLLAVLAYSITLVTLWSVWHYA
Nature of the test: Agonist activity at 5HT3 receptor in voltage-stimulated guinea pig left atrium assessed as positive inotropic potency at 100 uM. To be noted: Cardiac atrium. It is filed as functional, tissue-based. Summed up: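 Guinea pig left and right atria were hung in a 15 mL bath of PSS (pH 7.4, 95% O2-5% CO2, 35 °C) with ketanserin 1 µM. The right atrium beat spontaneously; the left was paced at 1 Hz. Cumulative doses (0.1-100 µM; DMSO ≤0.3%) were added after 45-60 min stabilization. Rate or isometric force was recorded. EC50 came from Probit analysis, n≥4. Intrinsic activity was taken relative to 5-HT.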

The next test concerns the target D(1A) dopamine receptor (Rattus norvegicus, UniProt P18901). Kind of test: Displacement of [3H]SCH-23390 from dopamine D1 receptor in rat striatum.
The target in another test is D(2) dopamine receptor (Rattus norvegicus, UniProt P61169). Nature of the test: Displacement of [3H]spiperone from dopamine D2 receptor in rat striatum.
Chain of D(2) dopamine receptor (P61169 whole entry): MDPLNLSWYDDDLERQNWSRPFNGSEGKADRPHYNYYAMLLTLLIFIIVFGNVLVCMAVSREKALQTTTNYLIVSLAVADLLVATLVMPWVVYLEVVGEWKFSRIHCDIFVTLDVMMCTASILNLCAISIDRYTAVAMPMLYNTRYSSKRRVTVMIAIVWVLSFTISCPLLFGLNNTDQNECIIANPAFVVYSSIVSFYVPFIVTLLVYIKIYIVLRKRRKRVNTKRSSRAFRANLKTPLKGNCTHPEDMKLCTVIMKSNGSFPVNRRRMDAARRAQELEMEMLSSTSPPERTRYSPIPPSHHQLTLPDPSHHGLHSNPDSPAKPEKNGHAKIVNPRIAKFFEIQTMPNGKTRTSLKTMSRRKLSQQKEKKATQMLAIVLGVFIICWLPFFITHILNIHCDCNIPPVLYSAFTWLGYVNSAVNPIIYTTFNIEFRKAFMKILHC
For test [6], the target named is T3, Alpha-2A adrenergic receptor (Rattus norvegicus, UniProt P22909).
T3 sequence (P22909 whole entry): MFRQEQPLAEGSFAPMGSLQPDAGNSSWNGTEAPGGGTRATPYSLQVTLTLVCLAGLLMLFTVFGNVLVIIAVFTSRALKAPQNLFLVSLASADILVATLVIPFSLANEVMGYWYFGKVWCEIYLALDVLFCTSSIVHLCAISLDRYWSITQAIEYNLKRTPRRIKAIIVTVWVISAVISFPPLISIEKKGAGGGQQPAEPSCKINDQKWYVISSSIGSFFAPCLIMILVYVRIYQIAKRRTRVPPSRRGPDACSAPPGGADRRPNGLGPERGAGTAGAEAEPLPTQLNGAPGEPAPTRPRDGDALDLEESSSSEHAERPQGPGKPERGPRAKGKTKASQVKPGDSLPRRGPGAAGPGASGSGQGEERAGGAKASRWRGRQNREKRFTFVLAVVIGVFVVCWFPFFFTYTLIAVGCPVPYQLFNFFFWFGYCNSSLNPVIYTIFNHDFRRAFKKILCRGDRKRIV
Kind of test: Displacement of [3H]RX821002 from adrenergic alpha2 receptor in rat cortex.

Active and inactive are the calls of the source. The calls are words filed in the database; no cut-off is given here. Bounds are passed on as bounds.

Chain of 5-hydroxytryptamine receptor 2A (P14842 whole entry): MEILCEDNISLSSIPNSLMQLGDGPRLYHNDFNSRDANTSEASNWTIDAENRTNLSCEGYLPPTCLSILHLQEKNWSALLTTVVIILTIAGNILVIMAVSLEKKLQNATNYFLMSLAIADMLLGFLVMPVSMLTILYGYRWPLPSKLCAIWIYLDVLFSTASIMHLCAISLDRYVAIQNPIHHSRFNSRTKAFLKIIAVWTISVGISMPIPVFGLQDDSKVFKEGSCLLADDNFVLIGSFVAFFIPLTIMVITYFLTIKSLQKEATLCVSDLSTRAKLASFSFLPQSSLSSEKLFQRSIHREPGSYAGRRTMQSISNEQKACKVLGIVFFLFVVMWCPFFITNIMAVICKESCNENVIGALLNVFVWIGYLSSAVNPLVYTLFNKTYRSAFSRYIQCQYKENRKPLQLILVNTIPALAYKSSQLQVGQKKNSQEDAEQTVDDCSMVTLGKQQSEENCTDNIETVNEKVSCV
Chain of D(1A) dopamine receptor (P18901 whole entry): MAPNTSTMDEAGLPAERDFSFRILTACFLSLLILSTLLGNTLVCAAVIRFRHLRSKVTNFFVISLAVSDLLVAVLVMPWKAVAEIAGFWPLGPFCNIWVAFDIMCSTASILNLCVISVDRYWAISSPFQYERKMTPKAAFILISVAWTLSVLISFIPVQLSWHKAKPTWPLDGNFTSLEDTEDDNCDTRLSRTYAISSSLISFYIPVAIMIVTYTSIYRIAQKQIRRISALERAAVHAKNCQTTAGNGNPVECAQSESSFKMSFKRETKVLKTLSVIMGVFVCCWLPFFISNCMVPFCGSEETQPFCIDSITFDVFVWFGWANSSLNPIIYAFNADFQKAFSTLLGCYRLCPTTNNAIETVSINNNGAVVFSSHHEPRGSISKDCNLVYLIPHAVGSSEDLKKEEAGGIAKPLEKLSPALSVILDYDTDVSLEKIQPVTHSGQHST

`N/C(CN1CCN(c2nc3cc(F)ccc3n3cccc23)CC1)=N\O`: the Ki (in test [1]; in test [2]; in test [3]; in test [4]; at D(1A) dopamine receptor; on D(2) dopamine receptor) was greater than 10 µM in each case. In test [6], this compound yielded a Ki greater than 10 µM. For the same compound, the pD2 entry in test [5] is “inactive”.
With `N[C@@H](CN1CCN(c2nc3cc(F)ccc3n3cccc23)CC1)C(=O)O`, the Ki in test [1] is greater than 10 µM; in test [2], greater than 10 µM; in test [3], 5.69 µM; in test [4], greater than 10 µM; at D(1A) dopamine receptor, greater than 10 µM; at D(2) dopamine receptor it was greater than 10 µM. This compound registered a Ki in test [6] greater than 10 µM. In addition, in test [5], the pD2 result is “inactive”.

The values above are taken from ChEMBL document CHEMBL1136924 (J Med Chem, 2009).
